A selection: hits, their analogues and other compounds. The true share with any hit is near 1.5%.
MLL AF4-AF9 inh – inhibitors of AF4 peptide binding to AF9, primary screen, biochemical, AlphaScreen, biotin-AF4 peptide, FLAG-AF9, single point; AID 651704, 2012; Protein AF-9 (Homo sapiens), P42568; inhibition, % at 10 µM; actives 0.47% (n = 350,000);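 active = every replicate reaching a set inhibition limit, whatever the replicate mean, cut at about 25% in these data; inconclusive = mean inhibition reaches that limit but some replicates miss it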
S100A4 inh HTS – inhibitors of S100A4-myosin IIA peptide binding, primary screen, biochemical, fluorescence polarization, TAMRA-MyoIIA peptide; inhibition, % at 10.7 µM; AID 652163, 2013; actives 0.14% (n = 360,000);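 active = mean inhibition of at least 70% across replicates, with every replicate also reaching that level; inconclusive = mean inhibition reaches 70% but some replicates fall short; inactive = mean inhibition below 70%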
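Material: S100A4 monomer protein / Buffer or medium: 50 mM HEPES pH 7.2, 10 mM CaCl2, 100 mM KCl / Times: 5 min incubation before reading / Benchmarks: neutral control DMSO, positive control TFP / Reagent: labelled myosin peptide probe, 5 nM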
RAD52 anneal inh – RAD52 DNA annealing inhibitors, primary screen, biochemical, FRET, single point, set 2; DNA repair protein RAD52 homolog (Homo sapiens), P43351; recombinant RAD52 DNA annealing, FRET fluorescence; inhibition, % at 18.7 µM; actives 0.46% (n = 360,000); AID 651710, 2012;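 active = every replicate showing at least 50% inhibition; inconclusive = mean inhibition at least 50% but not in every replicate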
dFosB act-1 – activators of delta FosB homodimer, primary screen, biochemical, fluorescence polarization, TAMRA-CDK5 oligo, single point | Protein FosB (Mus musculus), P13346 | AID 493131, 2011 | purified delta FosB; percent of positive-control signal above neutral wells | activation, % at 25 µM | actives 0.99% (n = 340,000);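 active = mean activation above about 17%, with every replicate also reaching it, limit read from the data, passing the limit was not always enough; inconclusive = only one of the two conditions met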
RAD54 inh – inhibitors of human RAD54 branch migration, primary screen, biochemical, fluorescence, single point; DNA repair and recombination protein RAD54-like (Homo sapiens), Q92698; RAD54 Holliday junction branch migration, FAM/BHQ fluorescence; inhibition, % at 10.4 µM; actives 0.14% (n = 360,000); AID 602329, 2012;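 active = mean normalized replicate activity at least 40 and at least half of replicates scoring 40 or more; inconclusive = only one of the two criteria met; inactive = mean below 40 and under half of replicates reaching 40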;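 note: inhibitors cause a drop in the FAM fluorescence signal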
Target sequence (Q92698 whole entry, looked up): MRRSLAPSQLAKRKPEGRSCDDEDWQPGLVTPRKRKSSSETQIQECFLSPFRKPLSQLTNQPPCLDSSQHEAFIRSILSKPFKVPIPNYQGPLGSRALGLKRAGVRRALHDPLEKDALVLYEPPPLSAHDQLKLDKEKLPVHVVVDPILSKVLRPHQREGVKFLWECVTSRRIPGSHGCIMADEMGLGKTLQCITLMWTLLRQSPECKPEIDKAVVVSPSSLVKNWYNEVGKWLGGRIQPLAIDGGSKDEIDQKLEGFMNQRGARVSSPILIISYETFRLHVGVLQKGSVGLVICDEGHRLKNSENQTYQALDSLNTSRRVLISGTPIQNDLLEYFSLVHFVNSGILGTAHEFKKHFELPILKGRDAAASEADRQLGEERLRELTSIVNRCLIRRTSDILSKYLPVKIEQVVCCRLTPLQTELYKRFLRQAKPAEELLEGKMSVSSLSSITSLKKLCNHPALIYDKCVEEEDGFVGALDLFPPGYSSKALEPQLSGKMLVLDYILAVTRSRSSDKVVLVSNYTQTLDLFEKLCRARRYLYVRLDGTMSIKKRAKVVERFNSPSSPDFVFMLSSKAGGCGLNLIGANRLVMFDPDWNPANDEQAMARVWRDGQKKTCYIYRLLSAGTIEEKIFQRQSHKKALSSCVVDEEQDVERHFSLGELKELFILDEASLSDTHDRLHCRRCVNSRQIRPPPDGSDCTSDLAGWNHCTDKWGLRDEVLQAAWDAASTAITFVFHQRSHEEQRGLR
dFosB act-2 – activators of mouse delta FosB DNA binding, confirmation, biochemical, fluorescence polarization, TAMRA-CDK5 oligo, cherry-picked samples. shares compounds with dFosB act-1. purified delta FosB; normalised: neutral wells 0, positive control 100. activation, % at 24.9 µM. 2,400 tested, under 10 active;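 active = highest replicate activation at or above 34% and every replicate reaching that threshold; inconclusive = meets only one of the two criteria; inactive = meets neither criterion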;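 note: higher polarization means more probe DNA bound by delta FosB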
Numbers stand for hits; 0 = inactive; ? = inconclusive; - = no result shown.

SMILES	MLL AF4-AF9 inh	S100A4 inh HTS	RAD52 anneal inh	dFosB act-1	RAD54 inh	dFosB act-2
O=C(COC(=O)c1cc(=O)[nH]c2ccccc12)Nc1nc(-c2ccc(F)cc2)cs1	0	0	0	41	0	0
C[C@@H]1CN([C@@H](C)CO)C(=O)Cc2cc(NS(=O)(=O)c3ccccc3)ccc2O[C@H]1CN(C)S(=O)(=O)c1cccs1	0	0	0	-	0	-
C/C(=N\NC(=O)c1nnn(-c2nonc2N)c1C(C)C)c1ccc2ccccc2c1	0	0	0	40.6	0	0
CCOC(=O)c1ccc(NC(=O)CSc2nc(=O)n3cccc(C)c3n2)cc1	0	0	0	29	0	0
CC(C(=O)Nc1ccc(S(=O)(=O)N2CCCC2)cc1)N(C)CC(=O)Nc1cccc(F)c1 (stereo unspecified)	0	0	0	0	0	-
COc1ccc(S(=O)(=O)Nc2ccc3c(c2)CC(=O)N([C@H](C)CO)C[C@H](C)[C@H](CN(C)S(=O)(=O)c2ccc(F)cc2)O3)cc1	-	-	-	-	0	-
C[C@@H]1CCCCO[C@@H](CN(C)S(=O)(=O)c2ccc(Cl)cc2)[C@H](C)CN([C@@H](C)CO)C(=O)c2cc(NC(=O)Nc3cccc4ccccc34)ccc2O1	0	0	0	-	0	-
O=C(COC(=O)c1cc(Cl)ccc1O)NC(=O)NCc1ccccc1	0	0	0	24	0	0
C/C(=N\NC1=NCCN1)c1ccc(N)c([N+](=O)[O-])c1	-	0	0	0	-	-
O=C([C@H]1[C@H](CO)[C@H]2Cn3c(cccc3=O)[C@@H]1N2C(=O)c1ccccn1)N1CCCCC1	0	0	0	-	0	-
CC(C)(C)c1ccc(/C=C/C(=O)c2ccc(NC3=NCCCS3)cc2)cc1	0	0	0	31	-	0
COc1ccc(CNC(=O)/C=C/c2cc3c(cc2Br)OCO3)cc1	-	-	-	0	0	-
C[C@@H]1CN([C@H](C)CO)C(=O)c2cc(NS(C)(=O)=O)ccc2O[C@@H]1CN(C)CC1CC1	0	0	0	-	0	-
C#CC[N+](C)(C)CCCCCCCCCC	0	0	0	0	0	-
CSc1ccc(-c2sc(Nc3ccccc3)n[n+]2-c2ccc(F)cc2)cc1	-	-	-	23.4	0	0
O=c1c(Cc2ccccc2)c(O)ccn1Cc1ccc2c(c1)OCO2	0	0	0	37	-	0
Cc1ccc(S(=O)(=O)N[C@H]2CC[C@@H](CCNS(=O)(=O)Cc3ccccc3)O[C@@H]2CO)cc1	0	0	0	-	0	-
Nc1c(C(=O)NCc2ccc3c(c2)OCO3)nnn1CC(=O)Nc1ccc(Br)cc1	0	0	0	51	0	0
O=[N+]([O-])c1cccc(COc2ccc(CO)cc2)c1	0	0	0	-	-	-
S=C1Nc2ccccc2Sc2ccc(Cl)cc21	0	0	0	34	0	0
COc1cc2c(cc1OC)[C@@]13ON=C(c4ccc(OCCO)cc4)[C@@H]1CCN3CC2	0	0	0	-	-	-
O=C(Cn1nnc(-c2ccc(F)cc2)n1)Nc1ccc2c(c1)OCCO2	0	0	0	36	-	0
O=C(Nc1ccccc1)N1CC(=O)N2[C@H](C1)[C@@H](c1ccc(C#Cc3cccnc3)cc1)[C@@H]2CO	0	0	0	-	-	-
CNC(=O)/C(C#N)=C/c1ccc(-c2ccc(Cl)cc2)o1	0	0	0	50	-	0
CN(CC(=O)Nc1ccc(Cl)c(C(F)(F)F)c1)C(=O)c1cc(=O)c2ccccc2o1	0	0	0	33	0	0
SMILES	MLL AF4-AF9 inh	S100A4 inh HTS	RAD52 anneal inh	dFosB act-1	RAD54 inh	dFosB act-2
C[C@H](CO)N1C[C@H](C)[C@@H](CN(C)C(=O)c2ccncc2)Oc2ncc(-c3ccc(C(=O)N(C)C)cc3)cc2C1=O	0	0	0	-	0	-
CCOC(=O)c1ccc(NC(=O)CSc2nc(N3CCOCC3)nc(N3CCOCC3)n2)cc1	0	0	0	24	0	0
COc1ccc(/C(C)=N/NC(=O)c2nnn(-c3nonc3N)c2-c2cccs2)cc1	0	0	0	0	0	-
CNC(=O)CN(c1ccc(C23CC4CC(CC(C4)C2)C3)cc1)S(C)(=O)=O	0	0	0	0	-	-
C[C@@H]1CN([C@H](C)CO)C(=O)c2cc(-c3cncnc3)cnc2O[C@H]1CN(C)C(=O)Cc1ccccc1	0	0	0	-	0	-
CNC[C@@H]1Oc2cc(C#Cc3ccc(OC)cc3)ccc2S(=O)(=O)N([C@H](C)CO)C[C@H]1C	0	0	0	-	0	-
O=C(COc1ccc(Cl)cc1Cl)Nc1noc2ccccc12	-	-	-	25	-	0
Cc1ccc(CNC(=S)Nc2ccc(NS(=O)(=O)c3ccc(C)cc3)cc2)cc1	0	0	0	19	0	0
C/C(=N\NC(=O)c1c(Cl)c(C)nn1C)c1cccc(NC(=O)c2cccc(F)c2)c1	0	0	0	0	0	-
C/C=C/c1ccc2c(c1)O[C@H](CN(C)Cc1cccc(F)c1)[C@H](C)CN([C@@H](C)CO)S2(=O)=O	0	0	0	-	0	-
CCN(CC)S(=O)(=O)c1cc(C(=O)OCC(=O)c2ccc3c(c2)NC(=O)CO3)ccc1F	-	-	-	20	0	0
C[C@@H]1CCCCO[C@H](CN(C)C(=O)c2ccncc2)[C@H](C)CN([C@H](C)CO)C(=O)c2cc(NS(=O)(=O)c3cccs3)ccc2O1	0	0	0	-	0	-
O=C(COC(=O)c1cc(=O)[nH]c2ccccc12)NCc1ccc(F)cc1	0	0	0	0	0	-
COCC#Cc1ccc([C@H]2[C@H]3CN(C(=O)c4cccnc4)CC(=O)N3[C@H]2CO)cc1	0	0	0	-	-	-
CN(CC(=O)Nc1ccc(Cl)c(C(F)(F)F)c1)C(=O)/C=C/c1cccs1	0	0	0	29	0	0

From PubChem BioAssay
